Data from ChEMBL document CHEMBL3352241, “Design, synthesis and pharmacological evaluation of chalcone derivatives as acetylcholinesterase inhibitors” (Bioorg Med Chem, 2014).

Tests used:
[1] = biological target: Cholinesterases; ACHE & BCHE (Homo sapiens) (UniProt P06276+P22303); assay: Selectivity ratio of IC50 for BChE (unknown origin) to IC50 for AChE (unknown origin)
[2] = Octanol-water partition coefficient, log P of the compound at pH 7.4 by classical shake-flask method; format: physicochemical
Acetylcholinesterase [3] = biological target: T1, Acetylcholinesterase (Homo sapiens, UniProt P22303); assay: Inhibition of AChE (unknown origin) using acetylthiocholine iodide as substrate incubated for 25 mins by Ellman's method
Method in brief: (§1)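 Ellman spectrophotometric assay, slightly modified. Compounds were dissolved in tween 80 (0.06% final per reaction), then diluted in 2% tween 80–water. The enzyme, substrate (acetylthiocholine iodide for AChE, butyrylthiocholine iodide for BuChE) and compound were incubated in Na2HPO4/NaH2PO4 buffer pH 8.0 at 30 °C for 25 min. The reaction was stopped with 20% SDS, 10 mmol/L DTNB was added, and absorbance was read at 412 nm. Five concentrations per compound, in triplicate, spanned 20–80% inhibition. IC50 was calculated by the Bliss method and reported as mean ± SD.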

Cholinesterase = Cholinesterase (Homo sapiens, UniProt P06276); assay: Inhibition of BuChE (unknown origin) using butyrylthiocholine iodide as substrate incubated for 25 mins by Ellman's method
Method in brief: as §1, with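 “min.” for “min. The reaction was stopped with 20% SDS, 10 mmol/L DTNB was added, and absorbance was read at 412 nm. Five concentrations per compound, in triplicate, spanned 20–80% inhibition.”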

Acetylcholinesterase [4] = biological target: T1, Acetylcholinesterase; assay: Non-competitive inhibition of AChE (unknown origin) incubated for 25 mins by Lineweaver-Burk plot analysis
Acetylcholinesterase [5] = biological target: T1, Acetylcholinesterase; assay: Competitive inhibition of AChE (unknown origin) incubated for 25 mins by Lineweaver-Burk plot analysis

T1 sequence (P22303 whole entry): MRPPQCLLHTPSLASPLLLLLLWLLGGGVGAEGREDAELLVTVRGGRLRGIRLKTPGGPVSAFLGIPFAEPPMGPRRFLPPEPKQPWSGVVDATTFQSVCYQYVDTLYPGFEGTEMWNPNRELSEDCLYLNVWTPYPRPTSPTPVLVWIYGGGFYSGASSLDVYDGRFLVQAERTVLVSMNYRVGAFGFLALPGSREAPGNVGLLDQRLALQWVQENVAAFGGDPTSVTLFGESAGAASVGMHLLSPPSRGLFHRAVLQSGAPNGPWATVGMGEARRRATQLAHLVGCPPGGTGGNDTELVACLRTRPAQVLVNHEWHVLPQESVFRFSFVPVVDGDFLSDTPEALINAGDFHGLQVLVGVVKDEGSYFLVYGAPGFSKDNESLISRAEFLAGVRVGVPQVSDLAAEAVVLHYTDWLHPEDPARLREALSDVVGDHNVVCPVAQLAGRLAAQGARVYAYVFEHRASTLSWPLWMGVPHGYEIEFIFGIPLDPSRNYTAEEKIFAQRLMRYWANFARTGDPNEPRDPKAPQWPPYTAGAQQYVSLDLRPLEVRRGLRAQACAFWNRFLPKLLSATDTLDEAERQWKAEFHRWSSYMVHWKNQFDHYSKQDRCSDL
Sequence of Cholinesterase (P06276 whole entry): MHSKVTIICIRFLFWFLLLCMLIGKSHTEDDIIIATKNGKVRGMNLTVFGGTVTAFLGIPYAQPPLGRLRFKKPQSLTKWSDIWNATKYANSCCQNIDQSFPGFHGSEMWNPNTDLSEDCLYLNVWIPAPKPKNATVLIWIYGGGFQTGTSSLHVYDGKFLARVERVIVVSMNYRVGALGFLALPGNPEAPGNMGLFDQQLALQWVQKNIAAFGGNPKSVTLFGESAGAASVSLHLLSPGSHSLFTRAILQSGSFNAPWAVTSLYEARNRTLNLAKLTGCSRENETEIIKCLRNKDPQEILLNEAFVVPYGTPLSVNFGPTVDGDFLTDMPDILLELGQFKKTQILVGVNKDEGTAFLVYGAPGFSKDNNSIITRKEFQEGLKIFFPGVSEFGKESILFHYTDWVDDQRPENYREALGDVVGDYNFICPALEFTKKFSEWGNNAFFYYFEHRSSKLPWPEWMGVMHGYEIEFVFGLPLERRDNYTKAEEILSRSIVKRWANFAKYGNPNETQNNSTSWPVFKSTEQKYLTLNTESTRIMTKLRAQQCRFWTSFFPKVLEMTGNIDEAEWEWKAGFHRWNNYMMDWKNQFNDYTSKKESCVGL
Sequence of Cholinesterases; ACHE & BCHE (Homo sapiens) (P06276 whole entry, looked up): as the sequence (P06276 whole entry) above
Sequence of Cholinesterases; ACHE & BCHE (Homo sapiens) (P22303 whole entry, looked up): as the sequence (P22303 whole entry) above

## CN(C)CCCCCCOc1ccc(C(=O)/C=C/c2ccccc2)cc1
[1]
  Ratio IC50: 0.73
[2]
  logD: 1.8
Acetylcholinesterase [3]
  IC50: 14.2 µM
Cholinesterase
  IC50: 10.4 µM

## CCN(CC)CCCCCCOc1ccc(C(=O)/C=C/c2ccccc2)cc1
[1]
  Ratio IC50: 0.37
[2]
  logD: 1.91
Acetylcholinesterase [3]
  IC50: 50.4 µM
Cholinesterase
  IC50: 18.5 µM

## CCCN(CCC)CCCCOc1ccc(C(=O)/C=C/c2ccccc2)cc1
[1]
  Ratio IC50: 1.5
[2]
  logD: 1.95
Acetylcholinesterase [3]
  IC50: 5.91 µM
Cholinesterase
  IC50: 8.84 µM

## CN(C)CCOc1ccc(C(=O)/C=C/c2ccccc2)cc1
[1]
  Ratio IC50: 4.35
[2]
  logD: 1.49
Acetylcholinesterase [3]
  IC50: 4.68 µM
Acetylcholinesterase [4]
  Ki: 3.52 µM
Acetylcholinesterase [5]
  Ki: 7.99 µM
Cholinesterase
  IC50: 20.4 µM

## CCCCN(CCCC)CCOc1ccc(C(=O)/C=C/c2ccccc2)cc1
[1]
  Ratio IC50: 1.1
[2]
  logD: 2
Acetylcholinesterase [3]
  IC50: 253 µM
Cholinesterase
  IC50: 279 µM

## O=C(/C=C/c1ccccc1)c1ccc(O)cc1 [4'-HYDROXYCHALCONE]
Acetylcholinesterase [3]
  IC50: > 500 µM
Cholinesterase
  IC50: > 500 µM

## CN(C)CCCCCOc1ccc(C(=O)/C=C/c2ccccc2)cc1
[1]
  Ratio IC50: 1.33
[2]
  logD: 1.73
Acetylcholinesterase [3]
  IC50: 13.1 µM
Cholinesterase
  IC50: 17.4 µM

## CCCCN(CCCC)CCCCCOc1ccc(C(=O)/C=C/c2ccccc2)cc1
[2]
  logD: 2.14
Acetylcholinesterase [3]
  IC50: 76.9 µM
Cholinesterase
  IC50: 96.9 µM

## CCCCN(CCCC)CCCOc1ccc(C(=O)/C=C/c2ccccc2)cc1
[1]
  Ratio IC50: 0.45
[2]
  logD: 2.06
Acetylcholinesterase [3]
  IC50: 152 µM
Cholinesterase
  IC50: 68.3 µM

## CCCN(CCC)CCCCCOc1ccc(C(=O)/C=C/c2ccccc2)cc1
[1]
  Ratio IC50: 2.09
[2]
  logD: 2.01
Acetylcholinesterase [3]
  IC50: 29.5 µM
Cholinesterase
  IC50: 39.7 µM

## CCCCN(CCCC)CCCCCCOc1ccc(C(=O)/C=C/c2ccccc2)cc1
[1]
  Ratio IC50: 0.46
[2]
  logD: 2.19
Acetylcholinesterase [3]
  IC50: 163 µM
Cholinesterase
  IC50: 75.1 µM

## CN(C)CCCCOc1ccc(C(=O)/C=C/c2ccccc2)cc1
[1]
  Ratio IC50: 1.32
[2]
  logD: 1.64
Acetylcholinesterase [3]
  IC50: 8.95 µM
Cholinesterase
  IC50: 11.8 µM

## CCN(CC)CCOc1ccc(C(=O)/C=C/c2ccccc2)cc1
[1]
  Ratio IC50: 4.14
[2]
  logD: 1.61
Acetylcholinesterase [3]
  IC50: 7.63 µM
Cholinesterase
  IC50: 31.6 µM

## CCN(CC)CCCCOc1ccc(C(=O)/C=C/c2ccccc2)cc1
[1]
  Ratio IC50: 0.44
[2]
  logD: 1.74
Acetylcholinesterase [3]
  IC50: 23.2 µM
Cholinesterase
  IC50: 10.2 µM

## CCN(CC)CCCCCOc1ccc(C(=O)/C=C/c2ccccc2)cc1
[1]
  Ratio IC50: 0.77
[2]
  logD: 1.84
Acetylcholinesterase [3]
  IC50: 34.1 µM
Cholinesterase
  IC50: 26.3 µM

## CCCN(CCC)CCOc1ccc(C(=O)/C=C/c2ccccc2)cc1
[1]
  Ratio IC50: 0.81
[2]
  logD: 1.86
Acetylcholinesterase [3]
  IC50: 64.5 µM
Cholinesterase
  IC50: 52.6 µM

## CN(C)CCCOc1ccc(C(=O)/C=C/c2ccccc2)cc1
[1]
  Ratio IC50: 3.08
[2]
  logD: 1.59
Acetylcholinesterase [3]
  IC50: 10.5 µM
Cholinesterase
  IC50: 32.3 µM

## CCCCN(CCCC)CCCCOc1ccc(C(=O)/C=C/c2ccccc2)cc1
[1]
  Ratio IC50: 1.91
[2]
  logD: 2.09
Acetylcholinesterase [3]
  IC50: 21.9 µM
Cholinesterase
  IC50: 41.9 µM

## CCN(CC)CCCOc1ccc(C(=O)/C=C/c2ccccc2)cc1
[1]
  Ratio IC50: 0.89
[2]
  logD: 1.71
Acetylcholinesterase [3]
  IC50: 22.5 µM
Cholinesterase
  IC50: 20.1 µM

## CCCN(CCC)CCCCCCOc1ccc(C(=O)/C=C/c2ccccc2)cc1
[1]
  Ratio IC50: 0.92
[2]
  logD: 2.07
Acetylcholinesterase [3]
  IC50: 44.1 µM
Cholinesterase
  IC50: 40.7 µM

## CCCN(CCC)CCCOc1ccc(C(=O)/C=C/c2ccccc2)cc1
[1]
  Ratio IC50: 0.41
[2]
  logD: 1.91
Acetylcholinesterase [3]
  IC50: 24.6 µM
Cholinesterase
  IC50: 10.1 µM
